Laboratory results from ChEMBL document CHEMBL1938298, “Synthesis and characterization of [¹²⁵I]2-iodo N-[(S)-{(S)-1-methylpiperidin-2-yl}(phenyl)methyl]3-trifluoromethyl-benzamide as novel imaging probe for glycine transporter 1” (Bioorg Med Chem, 2011).
Activity calls are given as the source filed them. The calls are words filed in the database; no cut-off is given here.

Columns and labels:
[1] = system: Liver; assay: Drug uptake in ddY mouse liver at 11.1 kBq, iv after 180 min by gamma counting; type: ADME, organism-based; conditions: in vivo, 3 h
Summary of the method: (§1)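 Male ddY mice (6 weeks, 30–35 g) were given about 11.1 kBq of [125I]tracer in 0.1 mL i.v. via the tail vein. At each time point the animals were killed and organs dissected, weighed and gamma-counted. Uptake is expressed as % injected dose per gram of tissue, mean ± SD, n = 5–6.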

[2] = system: Blood; assay: Drug uptake in ddY mouse blood at 11.1 kBq, iv after 30 min by gamma counting; type: ADME, organism-based; conditions: in vivo, 0.5 h
Summary of the method: (§2)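 Male ddY mice (6 weeks, 30–35 g) received about 11.1 kBq [125I]tracer in 0.1 mL i.v. via tail vein. Killed at set times, organs dissected and weighed, radioactivity gamma counted. Reported as % injected dose/g tissue, mean ± SD, n = 5–6.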

[3] = system: Kidney; assay: Drug uptake in ddY mouse kidney at 11.1 kBq, iv after 5 min by gamma counting; type: ADME, organism-based; conditions: in vivo; summary of the method: as §1
[4] = system: Blood; assay: Drug uptake in ddY mouse blood at 11.1 kBq, iv after 0.5 min by gamma counting; type: ADME, organism-based; conditions: in vivo; summary of the method: as §2
[5] = system: Mus musculus; assay: In vivo binding affinity to GlyT1 in ddY mouse brain thalamus at 33.3 kBq, iv after 60 mins in presence of N-Me-SSR504734 2 mg/kg, iv administered 15 mins prior to compound administration relative to control; type: functional
[6] = system: Intestine; assay: Drug uptake in ddY mouse intestine at 11.1 kBq, iv after 5 min by gamma counting; type: ADME, organism-based; conditions: in vivo; summary of the method: as §2
[7] = biological target: T1, Sodium- and chloride-dependent glycine transporter 1 (Rattus norvegicus) (UniProt P28572); assay: Binding affinity to GlyT1 in rat brain cerebellum at 0.03 to 0.04 nM preincubated for 20 mins in binding buffer before compound addition measured after 30 mins by autoradiography in presence of 0.01 mM GlyT1 inhibitor SSR504734 relative to control; type: tissue-based; conditions: tested as the 125I-labelled form
T1 sequence (whole entry): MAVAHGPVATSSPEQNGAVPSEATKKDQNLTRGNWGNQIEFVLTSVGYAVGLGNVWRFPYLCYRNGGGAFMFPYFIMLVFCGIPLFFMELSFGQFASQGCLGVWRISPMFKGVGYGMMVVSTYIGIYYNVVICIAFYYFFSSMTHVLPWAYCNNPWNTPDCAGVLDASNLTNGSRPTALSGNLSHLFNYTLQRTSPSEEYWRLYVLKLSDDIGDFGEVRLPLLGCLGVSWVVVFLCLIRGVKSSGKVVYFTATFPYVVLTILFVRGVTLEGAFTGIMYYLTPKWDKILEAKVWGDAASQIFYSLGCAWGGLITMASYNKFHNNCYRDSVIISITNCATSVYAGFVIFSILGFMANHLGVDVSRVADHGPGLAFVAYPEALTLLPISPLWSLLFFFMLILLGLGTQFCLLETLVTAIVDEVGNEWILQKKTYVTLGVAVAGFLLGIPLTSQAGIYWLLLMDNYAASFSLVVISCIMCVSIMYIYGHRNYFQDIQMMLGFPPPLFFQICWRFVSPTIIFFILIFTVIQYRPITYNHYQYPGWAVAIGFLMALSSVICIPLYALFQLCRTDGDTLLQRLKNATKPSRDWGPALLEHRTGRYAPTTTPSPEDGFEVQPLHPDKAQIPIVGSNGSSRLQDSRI
Summary of the method: (§3)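 Rat brain sagittal sections (20 µm) preincubated 20 min at 25 °C in Tris-HCl buffer pH 7.5 (NaCl, KCl, MgCl2, CaCl2), then 30 min at 25 °C with [125I] tracer (100 kBq, 0.03–0.04 nM) plus competitor (10 µM; glycine 1 or 10 mM). Cold washes, imaging plate 3 days, ROI PSL minus background per mm². % control from ≥triplicate slices, three rats.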

[8] = biological target: T1, Sodium- and chloride-dependent glycine transporter 1 (Rattus norvegicus); assay: Binding affinity to GlyT1 in rat brain medullary region at 0.03 to 0.04 nM preincubated for 20 mins in binding buffer before compound addition measured after 30 mins by autoradiography in presence of 0.01 mM GlyT2 inhibitor ORG25543 relative to control; type: tissue-based; conditions: tested as the 125I-labelled form; summary of the method: as §3
[9] = system: Mus musculus; assay: In vivo binding affinity to GlyT1 in ddY mouse brain medullary region at 33.3 kBq, iv after 60 mins in presence of SSR504734 2 mg/kg, iv administered 15 mins prior to compound administration relative to control; type: functional, organism-based; set-up: dose 2 mg/kg; conditions: Medulla of organ, tested as the 125I-labelled form
[10] = biological target: T1, Sodium- and chloride-dependent glycine transporter 1 (Rattus norvegicus); assay: Binding affinity to GlyT1 in rat brain corpus callosum at 0.03 to 0.04 nM preincubated for 20 mins in binding buffer before compound addition measured after 30 mins by autoradiography in presence of 0.01 mM GlyT1 inhibitor HPCP relative to control; type: tissue-based; conditions: tested as the 125I-labelled form; summary of the method: as §3
[11] = biological target: T1, Sodium- and chloride-dependent glycine transporter 1 (Rattus norvegicus); assay: Binding affinity to GlyT1 in rat brain midbrain at 0.03 to 0.04 nM preincubated for 20 mins in binding buffer before compound addition measured after 30 mins by autoradiography in presence of 0.01 mM NMDA receptor glycine site antagonist L-701,324 relative to control; type: tissue-based; conditions: tested as the 125I-labelled form
[12] = system: Mus musculus; assay: In vivo binding affinity to GlyT1 in ddY mouse brain hippocampus at 33.3 kBq, iv after 30 mins in presence of nonradioactive compound 2 mg/kg, iv administered 15 mins prior to compound administration relative to control; type: functional, organism-based; set-up: dose 2 mg/kg; conditions: tested as the 125I-labelled form
Summary of the method: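 Blocking study in male ddY mice (6 weeks, 30–35 g). The blocker (2 mg/kg in 30% DMSO/saline) was injected i.v. 15 min before about 33.3 kBq [125I]tracer i.v.; mice were killed at 30 or 60 min. Brains were divided into cortex, corpus callosum, hippocampus, thalamus, midbrain, medulla and cerebellum, weighed and gamma-counted as % dose/g. Values are mean ± SD, n = 5–6, compared to control by Kruskal–Wallis with Dunn's post-test.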

[13] = biological target: T1, Sodium- and chloride-dependent glycine transporter 1 (Rattus norvegicus); assay: Binding affinity to GlyT1 in rat brain cerebellar white matter at 0.03 to 0.04 nM preincubated for 20 mins in binding buffer before compound addition measured after 30 mins by autoradiography relative to control; type: tissue-based; conditions: tested as the 125I-labelled form
[14] = biological target: T1, Sodium- and chloride-dependent glycine transporter 1 (Rattus norvegicus); assay: Binding affinity to GlyT1 in rat brain cerebellum at 0.03 to 0.04 nM preincubated for 20 mins in binding buffer before compound addition measured after 30 mins by autoradiography in presence of GlyT1 inhibitor N-Me-SSR504734 relative to control; type: tissue-based; conditions: tested as the 125I-labelled form; summary of the method: as §3
[15] = biological target: T1, Sodium- and chloride-dependent glycine transporter 1 (Rattus norvegicus); assay: Binding affinity to GlyT1 in rat brain corpus callosum at 0.03 to 0.04 nM preincubated for 20 mins in binding buffer before compound addition measured after 30 mins by autoradiography in presence of 0.01 mM GlyT2 inhibitor ORG25543 relative to control; type: tissue-based; conditions: tested as the 125I-labelled form; summary of the method: as §3
[16] = biological target: T1, Sodium- and chloride-dependent glycine transporter 1 (Rattus norvegicus); assay: Binding affinity to GlyT1 in rat brain thalamus at 0.03 to 0.04 nM preincubated for 20 mins in binding buffer before compound addition measured after 30 mins by autoradiography relative to control; type: tissue-based; conditions: tested as the 125I-labelled form
[17] = biological target: T1, Sodium- and chloride-dependent glycine transporter 1 (Rattus norvegicus); assay: Binding affinity to GlyT1 in rat brain cerebral cortex at 0.03 to 0.04 nM preincubated for 20 mins in binding buffer before compound addition measured after 30 mins by autoradiography in presence of 0.01 mM GlyT1 inhibitor HPCP relative to control; type: tissue-based; conditions: tested as the 125I-labelled form; summary of the method: as §3
[18] = biological target: T1, Sodium- and chloride-dependent glycine transporter 1 (Rattus norvegicus); assay: Binding affinity to GlyT1 in rat brain cerebellum at 0.03 to 0.04 nM preincubated for 20 mins in binding buffer before compound addition measured after 30 mins by autoradiography in presence of 0.01 mM GlyT2 inhibitor ORG25543 relative to control; type: tissue-based; conditions: tested as the 125I-labelled form; summary of the method: as §3

Row | Drug uptake [1] [% ID/g] | Drug uptake [2] [% ID/g] | Drug uptake [3] [% ID/g] | Drug uptake [4] [% ID/g] | Drug uptake [6] [% ID/g] | Activity [7] [%] | Activity [8] [%] | Activity [10] [%] | Activity [11] [%] | Activity [13] | Activity [14] [%] | Activity [15] [%] | Activity [16] | Activity [17] [%] | Activity [18] [%] | SMILES | Activity [5] [%] | Activity [9] | Activity [12]
1 | 15.05 | 0.9 | 10.71 | 1.35 | 2.47 | – | – | – | – | – | – | – | – | – | – | CN1CCCC[C@H]1[C@@H](NC(=O)c1cccc(C(F)(F)F)c1[125I])c1ccccc1 | 56 | – | –
2 | – | – | – | – | – | 27.7 | 91.4 | 19.7 | 81.3 | Active | 28.9 | 98.2 | Active | 31 | 124 | CN1CCCC[C@H]1[C@@H](NC(=O)c1cccc(C(F)(F)F)c1I)c1ccccc1 | – | inactive | Active
